Measured values collected from several papers.
Each line is one published result; the experiments were not run side by side.

C=CC(=O)N(C)CCOc1c(N)ncnc1-c1cc(F)cc(NC(=O)c2ccc(C3CC3)cc2F)c1C — Tmax (human; blood; oral; 100 mg; single dose, healthy volunteers): 1.03 h
NS(=O)(=O)NCCNc1nonc1C(=NO)Nc1ccc(F)c(Br)c1 — Tmax (human; plasma; oral; 50 mg; multiple doses, once daily, steady state, patients): 2 h
CS(=O)(=O)CCC#N — Tmax (human; plasma; oral; 100 mg; single dose, fasted): 2 h
COc1ccc([C@@H]2CN(C(=O)[C@@H](O)CO)C[C@@]2(C)[C@@H](C)O)cc1OC1CN(c2ccc(C)cn2)C1 — Tmax (human; plasma; oral; 5 mg; single dose, healthy volunteers): 1.5 h
CCc1nc(C(N)=O)c(Nc2ccc(N3CCC(N4CCN(C)CC4)CC3)c(OC)c2)nc1NC1CCOCC1 — Tmax (human; plasma; oral; 80 mg; multiple doses, patients): 4.03 h
CCc1nc2c(C)cc(N3CCN(CC(=O)N4CC(O)C4)CC3)cn2c1N(C)c1nc(-c2ccc(F)cc2)c(C#N)s1 — Tmax (human; plasma; oral; 1500 mg; fed, healthy volunteers): 2 h
CO[C@@H]1[C@H](OC(=O)N2CC(CCN3CCOCC3)C2)CC[C@]2(CO2)[C@H]1[C@@]1(C)O[C@@H]1CC=C(C)C — Tmax (human; plasma; subcutaneous; 3.6 mg; single dose, healthy volunteers): 0.25 h
C=CC(=O)N1CCC(Oc2cc3c(Nc4ccc(Cl)c(Cl)c4F)ncnc3cc2OC)CC1 — Tmax (human; plasma; oral; 16 mg; single dose, fasted): 1.26 h
Nc1cc(C(F)(F)F)c(-c2cc(N3CCOCC3)nc(N3CCOCC3)n2)cn1 — Tmax (human; plasma; oral; 25 mg/day; patients): 1 h
CC(C)n1cc(C#N)c2cc(-n3cc(C(=O)O)cn3)ccc21 — Tmax (human; plasma; oral; 10 mg; single dose, fasted, healthy volunteers): 2.8 h
C[C@@H](Nc1cc(F)cc(F)c1)c1cc(C(=O)N(C)C)cc2c(=O)cc(N3CCOCC3)oc12 — Tmax (human; plasma; oral; 30 mg; single dose, patients): 2 h
O=C(Nc1c(Cl)cncc1Cl)c1ccc(OC(F)F)c(OCC2CC2)c1 — Tmax (human; plasma; oral; 0.375 mg; single dose): 0.5 h
CC(C)(Sc1ccncc1-c1ccc(C#N)c2ccccc12)C(=O)O — Tmax (male human; plasma; oral; 5 mg; single dose, fasted, healthy volunteers): 0.63 h
COc1cc(N2CCC(N3CCN(C)CC3)CC2)ccc1Nc1ncnc(Nc2ccccc2S(=O)(=O)C(C)C)n1 — Tmax (human; plasma; oral; 200 mg; multiple doses, patients): 2.96 h
C#C[C@]1(COP(=O)(O)OP(=O)(O)OP(=O)(O)O)O[C@@H](n2cnc3c(N)nc(F)nc32)C[C@@H]1O — Tmax (human; plasma; oral; 15 mg; single dose): 6 h
Cn1cc(-c2ccc(S(=O)(=O)[C@@H]3C[C@@H](C(=O)NC4(C#N)CC4)N(C(=O)C4(C(F)(F)F)CC4)C3)c(C(F)(F)F)c2)cn1 — Tmax (human; plasma; oral; 100 mg; single dose, fasted, healthy volunteers): 4 h
c1cnc2ccc(Nc3nc(NC4CC4)c4nc[nH]c4n3)cc2c1 — Tmax (human; plasma; oral; 800 mg/m²; patients): 5 h
CC(C)(O)c1ccccc1-c1ccc2[nH]c(/C=C/c3ccc(C(F)(F)F)cc3)nc2c1 — Tmax (male human; plasma; oral; 5 mg; single dose, fasted): 3.95 h
CO[C@H]1/C=C\C=C(/C)C(=O)NC2=CC(=O)C(NCCN(C)C)=C(C[C@@H](C)C[C@H](OC)[C@H](O)[C@@H](C)/C=C(\C)[C@@H]1OC(N)=O)C2=O — Tmax (human; plasma; intravenous; 12 mg/m²; patients, infusion): 1 h
Oc1cc(O)c2c(c1)O[C@@H](c1ccc(O)c(O)c1)[C@@H](O)C2 — Tmax (human; plasma; oral; 100 mg; single dose): 1 h
Cc1nc(NC(=O)N2CCC[C@H]2C(N)=O)sc1-c1ccnc(C(C)(C)C(F)(F)F)c1 — Tmax (human; plasma; oral; 90 mg; patients): 2 h
